In general, EC50 refers to the concentration at which the effect is half-maximal. What is called IC50 is the concentration needed to halve the response being measured. Read a low IC50 as higher potency. What is called solubility is the concentration that dissolves in the medium under given conditions. High values mean much dissolved substance, low ones little dissolved substance. Usually microsomal CLint stands for the rate of metabolic loss divided by the concentration. Lower therefore signals slow turnover.

SMILES strings stand for the structures. Converted amounts (≈) assume the structure as drawn.

The values below come from article PMC9933477 (ACS Omega, 2023).

One data set deals with T1, GPBAR1 (Homo sapiens, UniProt Q8TDU6).
T1 sequence (Q8TDU6 1-330): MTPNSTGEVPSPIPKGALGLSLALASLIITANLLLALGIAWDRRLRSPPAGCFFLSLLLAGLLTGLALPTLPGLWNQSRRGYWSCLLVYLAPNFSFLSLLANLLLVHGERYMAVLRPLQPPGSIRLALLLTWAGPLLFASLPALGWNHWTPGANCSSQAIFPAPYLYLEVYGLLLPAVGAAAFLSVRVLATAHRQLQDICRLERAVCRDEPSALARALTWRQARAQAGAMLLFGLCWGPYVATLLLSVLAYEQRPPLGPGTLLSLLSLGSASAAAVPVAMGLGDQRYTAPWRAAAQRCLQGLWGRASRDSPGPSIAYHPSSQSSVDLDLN
Put plainly: Luciferase reporter assay. The format is cell-based. Summed up:
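HEK-293T cells transfected with GPBAR1 carry a cAMP-responsive element (CRE) luciferase reporter. Single-point efficacy at 10 μM is scored against TLCA (10 μM) as 100%, as the mean of two experiments ± SD. EC50 comes from concentration-dependent CREB activation in the same transfected cells.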

A further data set deals with T2, RORγt (Homo sapiens, UniProt P51449).
T2 sequence (P51449 251-518): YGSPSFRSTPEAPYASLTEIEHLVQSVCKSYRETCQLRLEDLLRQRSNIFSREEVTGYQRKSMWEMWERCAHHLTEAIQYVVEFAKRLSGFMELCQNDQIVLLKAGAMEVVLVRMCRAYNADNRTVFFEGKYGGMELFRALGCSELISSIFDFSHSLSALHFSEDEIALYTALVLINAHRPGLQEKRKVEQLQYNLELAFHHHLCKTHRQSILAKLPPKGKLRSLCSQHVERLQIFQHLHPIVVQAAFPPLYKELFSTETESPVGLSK
Put plainly: Cofactor peptide recruitment assay. The format is biochemical. The procedure, abridged: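 Cell-free AlphaScreen measuring test compound interference with RORγt binding to SRC-1 coactivator peptide. […] Vehicle (DMSO) wells are set as 100% control and wells lacking protein as 0% control.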

In another data set the test system is U937 cells. Put plainly: U937 cells activated with LPS plus TNFα, RT-PCR of proinflammatory genes. The format is cell-based, human. Particulars: 1 μM, 24 h, compared to cells exposed only to LPS plus TNFα.
Data set [1] is described as follows: Aqueous solubility measurement. The format is physicochemical. The conditions noted are these: PBS pH 7.4, pH 7.4, aqueous buffer, kinetic from dmso stock.
Data set [2] can be described thus: Metabolic stability in human liver microsomes. Particulars: pH 7.4. It is filed as in vitro ADME. Background: Liver microsomes are vesicles of endoplasmic reticulum, rich in cytochrome P450 enzymes.
The test system of another data set is TNBS-induced colitis. Put plainly: Mouse model of TNBS-induced colitis. The conditions noted are these: 10, 20 or 30 mg/kg/day by gavage. It is filed as in vivo. Summed up: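 C57 male mice given TNBS to induce colitis, then vehicle or test compound at 10, 20 or 30 mg/kg/day by gavage, day 0 to day 4. Read-outs: body-weight change, CDAI, colon length, colon weight/length ratio, H&E of colon sections. Colon mRNA by RT-PCR normalised to Gapdh, Tbp and Actb. Mean ± SEM of 5–10 mice/group; p<0.05 vs TNBS or untreated.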

On GPBAR1, `C[C@H](CCCOc1ccc(C(=O)O)cc1)[C@H]1CC[C@H]2[C@@H]3CC=C4C[C@@H](O)CC[C@]4(C)[C@H]3CC[C@]12C` [Compound 3] displayed an EC50 of 220 nM. On RORγt, inhibition was half-maximal at 1190 nM (IC50). The “Reduction in the expression of all measured genes (IL-1β, TNFα, IL-6, CD11c)” value with U937 cells is reported as 30–50%.
Regarding `C[C@H](CCCOc1ccc(C#N)cc1)[C@H]1CC[C@H]2[C@@H]3CC=C4C[C@@H](O)CC[C@]4(C)[C@H]3CC[C@]12C` [Compound 5], the solubility at 24 h in data set [1] turned out to be 10 µM (≈ 4.62 µg/mL).
`C[C@H](CCCOc1cccc(CO)c1)[C@H]1CC[C@H]2[C@@H]3CC=C4C[C@@H](O)CC[C@]4(C)[C@H]3CC[C@]12C` [Compound 7] registered a 50% effective concentration (EC50) on GPBAR1 of 5900 nM. At RORγt, this compound had an IC50 of 107 nM. The same compound showed a microsomal CLint at 1 µM in data set [2] of 7 µL/min/mg. Further, in the data set on TNBS-induced colitis (day 0 to day 4), the “Damage to the colon (macroscopic analysis and H&E histology)” value is “decreased the damage to the colon”; the “Severity of colitis (percentage of body weight, CDAI)” value is reported as “relieved by 7 in a dose-dependent manner”. For the same compound, in the data set with TNBS-induced colitis (RT-PCR of colon), the “Colon expression of IL-10” value is reported as “strong increase”; the “Colon expression of Rorc, IL-17A, and F” value is listed as “decreased the expression”.
In turn, `C[C@H](CCCOc1ccc(C#N)cc1)[C@H]1CC[C@H]2[C@@H]3CC[C@@H]4C[C@H](O)CC[C@]4(C)[C@H]3CC[C@]12C` [Compound 17] showed a solubility at 24 h in data set [1] of 15 µM (≈ 6.96 µg/mL).
